High-throughput results as filed in PubChem BioAssay.
RGS8-Gao reg – RGS8-Galphao binding modulators, primary screen, biochemical, multiplexed bead flow cytometry; Guanine nucleotide-binding protein G(o) subunit alpha (Homo sapiens), P09471; actives lie on both sides; response (percent of control binding), % at 10 µM; 220,000 tested, 0.34% active; AID 1423, 2008; in the data active = response below about 60% or above about 140%; inactive = in between;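 also: Galphao activated as the GDP aluminium fluoride complex binding bead-coupled RGS8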
Target sequence (P09471 whole entry, looked up): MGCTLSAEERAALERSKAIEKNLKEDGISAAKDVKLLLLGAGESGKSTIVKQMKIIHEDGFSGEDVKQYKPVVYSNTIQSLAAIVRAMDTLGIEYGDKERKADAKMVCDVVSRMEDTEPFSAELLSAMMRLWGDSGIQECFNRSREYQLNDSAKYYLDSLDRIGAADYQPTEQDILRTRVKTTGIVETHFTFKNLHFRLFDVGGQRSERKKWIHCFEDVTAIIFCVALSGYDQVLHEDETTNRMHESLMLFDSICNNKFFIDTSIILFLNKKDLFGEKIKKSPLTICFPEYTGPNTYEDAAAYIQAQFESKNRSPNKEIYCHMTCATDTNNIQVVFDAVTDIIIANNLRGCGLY
Biofilm kill mix – clotrimazole potentiators killing C. albicans biofilm, primary screen, 4-compound mixtures; C. albicans biofilm persisters + clotrimazole, fluorescence viability; primary screen in compound mixtures of four per well; inhibition, % at 7.6 µM; 120,000 tested, 0.02% active; AID 1242, 2008;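 active = inhibition above 30.3% in the primary screen of four-compound pools, then above 30% when the compound was retested; inconclusive = passed the primary limit but could not be retested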;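 also: compounds exposed to preformed 24 h biofilms for 48 h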
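Test system: C. albicans CAF4-2 wild-type biofilms; buffer or medium: RPMI/MOPS medium, pH 7.0; schedule: 24 h biofilm formation, then 48 h compound exposure, 37 °C; detection: Alamar Blue fluorescence; measure: percent inhibition of biofilm viability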
RGS7-Gao reg – RGS7-Galphao binding modulators, primary screen, biochemical, multiplexed bead flow cytometry | AID 1439, 2008 | binding response (% of control), % at 10 µM | 220,000 tested, 0.35% active | actives lie on both sides | Guanine nucleotide-binding protein G(o) subunit alpha (Homo sapiens), P09471; in the data active = binding response below about 49% or above about 150%; inconclusive = no clear call, values can overlap the other calls; inactive = in between;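 also: fluorescent Galphao held in activated GDP-AlF4 state binding bead-coupled RGS7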
RGS4-Gao reg – modulators of RGS4 binding to Galphao, primary screen, biochemical, multiplexed bead flow cytometry; Guanine nucleotide-binding protein G(o) subunit alpha (Homo sapiens), P09471; actives lie on both sides; binding response (% of control), % at 10 µM; 220,000 tested, 0.33% active; in the data active = binding response below about 49% or above about 150%; inactive = in between;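 also: fluorescent Galphao activated with aluminum fluoride binding bead-coupled RGS4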
RGS16-Gao HTS – modulators of RGS16 binding to Galphao, primary screen, biochemical, human proteins, multiplexed bead flow cytometry. 220,000 tested, 0.38% active. binding response (% of control), % at 10 µM. Regulator of G-protein signaling 16 (Homo sapiens) + Guanine nucleotide-binding protein …. AID 1441, 2008. bead-based flow cytometry RGS16-Galphao binding, fluorescence; actives lie on both sides;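 also: Galphao activated by GDP with aluminum fluoride before binding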
RGS-Gao – modulators of RGS–Galpha-o binding, primary screen, biochemical, multiplexed beads, flow cytometry, RGS4/7/8/16/19 | shares compounds with RGS16-Gao HTS | multiplexed bead flow cytometry | RGS4–Galpha-o binding response, % at 10 µM | 1,600 tested, 99% active;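 also: fluorescently labeled Galpha-o bound to GDP with aluminium fluoride binding biotinylated RGS beads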
Biotin-avidin – disruption of biotin probe capture by avidin, counter-screen for RGS protein interaction modulators, biochemical, flow cytometry, bead-based | shares compounds with RGS16-Gao HTS | streptavidin beads, fluorescein-biotin binding | inhibition, % at 10 µM | 1,700 tested, under 10 active;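 active = inhibition above 50%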;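 also: median green fluorescence of gated singlet beads compared with DMSO control wells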
RGS8-Gao single – RGS8-Galphao binding modulators, confirmation, biochemical, multiplexed bead flow cytometry, single concentration | shares compounds with RGS16-Gao HTS | bead-based flow cytometry RGS8-Galphao binding, fluorescence; actives lie on both sides | binding response (% of control), % at 10 µM | 1,700 tested, 3% active; in the data active = binding response below about 72% or above about 130%; inactive = in between;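 also: Galphao activated as GDP AlF4 complex before binding bead RGS8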
RGS7-Gao confirm – RGS7-Galphao binding modulators, confirmation, biochemical, multiplexed bead flow cytometry, single concentration. shares compounds with RGS16-Gao HTS. bead-based flow cytometry RGS7-Galphao binding; actives lie on both sides. response (percent of control binding), % at 10 µM. 1,700 tested, 7.8% active; in the data active = response below about 75% or above about 130%; inactive = in between;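 also: fluorescent Galphao activated with GDP and aluminum fluoride binding bead-coupled RGS7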
RGS16-Gao single – modulators of RGS16-Galphao protein binding, confirmation, biochemical, single concentration, multiplexed bead flow cytometry; shares compounds with RGS16-Gao HTS; bead-based flow cytometry; actives lie on both sides; response (% of control binding), % at 10 µM; 1,700 tested, 4% active; AID 1838, 2009; in the data active = response below about 74% or above about 130%; inactive = in between;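 also: Galphao activated as the GDP aluminium fluoride complex binding bead-coupled RGS16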
RGS4-Gao single – modulators of RGS4-Galphao protein binding, confirmation, biochemical, single concentration, multiplexed bead flow cytometry; binding response (% of control), % at 10 µM; 1,700 tested, 4% active; shares compounds with RGS16-Gao HTS; actives lie on both sides; in the data active = binding response below about 74% or above about 130%; inactive = in between
RGS19-Gao single – regulators of RGS19-Galphao binding, confirmation, biochemical, single point, multiplexed bead flow cytometry | shares compounds with RGS16-Gao HTS | bead-based flow cytometry RGS19-Galphao binding; actives lie on both sides | response (percent of control binding), % at 10 µM | 1,700 tested, 5% active; in the data active = response below about 50% or above about 160%; inactive = in between
Target sequence (P09471 whole entry, looked up): as above
Target sequence (P49795 whole entry, looked up): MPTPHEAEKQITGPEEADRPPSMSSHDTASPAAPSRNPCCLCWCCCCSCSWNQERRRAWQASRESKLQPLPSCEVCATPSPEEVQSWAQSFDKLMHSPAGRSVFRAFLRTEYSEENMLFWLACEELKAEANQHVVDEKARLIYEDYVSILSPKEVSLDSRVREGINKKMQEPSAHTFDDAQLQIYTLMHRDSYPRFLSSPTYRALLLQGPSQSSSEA
Numbers stand for hits; i = inactive; ? = inconclusive; nt = not tested or not shown; [ ] = remark or other dose. This is a sample that favours compounds with a hit; in the whole collection about 0.74% have one here. Unless noted, no rule for the calls is given here.

SMILES	RGS8-Gao reg	Biofilm kill mix	RGS7-Gao reg	RGS4-Gao reg	RGS16-Gao HTS	Biotin-avidin	RGS8-Gao single	RGS7-Gao confirm	RGS16-Gao single	RGS4-Gao single	RGS19-Gao single	others
Cc1cc(C)c2c(=O)n(CC(=O)NC3CCCC3)sc2n1	i	i	?	i	i	nt	nt	nt	nt	nt	nt
Cn1cccc1/C=C1\SC(=S)N(NC(=O)c2ccccc2O)C1=O	i	i	?	i	i	nt	nt	nt	nt	nt	nt
CCOC(=O)/C(=N/Nc1ccc(C)cc1)S(=O)(=O)c1ccc(Cl)cc1	i	nt	i	i	i	nt	nt	nt	nt	nt	nt
CCCn1c(N)nc2ccccc21	144.3[activator]	nt	i	i	i	i	i	i	i	i	i	RGS-Gao=115.3
O=C(Cn1nnc(-c2ccc(Cl)cc2)n1)NCc1ccco1	i	i	i	i	i	nt	nt	nt	nt	nt	nt
CCOC(=O)c1cccc2c1-c1ccccc1/C2=N/O	i	nt	i	i	i	nt	nt	nt	nt	nt	nt
N#CC1(C#N)CC(C=O)=C(N)C1(C#N)CC(=O)C12CC3CC(CC(C3)C1)C2 (stereo unspecified)	i	i	i	i	i	nt	nt	nt	nt	nt	nt
COC(=O)c1ccccc1NC(=O)/C=C/C(=O)O	i	i	i	i	34	i	i	i	i	i	i	RGS-Gao=87
CC1(C(=O)N/N=C/c2ccc([N+](=O)[O-])o2)CC1(Br)Br (stereo unspecified)	i	i	i	i	13	i	i	i	i	i	i	RGS-Gao=88
Cc1ccc(-c2cc(C(F)(F)F)n3nc(C(=O)NCCCn4ccnc4)cc3n2)cc1C	i	nt	i	i	i	nt	nt	nt	nt	nt	nt
Cc1c(C(=O)N/N=C/c2cccs2)nc2ccccn12	i	i	i	i	i	nt	nt	nt	nt	nt	nt
O=C(Cn1cc2c(n1)CCCCC2)Nc1ccccc1Br	28.1	i	?	24.7	14.0	i	i	i	i	i	i
O=C(CN1C(=O)COc2ccccc21)N(CCCN1CCOCC1)CC1CC=CCC1 (stereo unspecified)	nt	nt	nt	nt	nt	i	i	i	i	i	i
Cc1occc1-c1nnc(SCC(=O)Nc2nc3ccccc3s2)o1	i	nt	i	i	i	nt	nt	nt	nt	nt	nt
COc1ccc(C(=O)CCC(=O)Nc2cccc(Cl)c2)cc1	i	i	i	i	i	nt	nt	nt	nt	nt	nt
Cn1nc(C(F)(F)F)c(-c2ccc(F)cc2)c1NC(=O)c1ccco1	i	i	?	188[activator]	176[activator]	i	i	74	i	i	i
CC1(C)NC(=O)N(CC(=O)OCC(=O)Nc2cc(S(=O)(=O)N3CCCCCC3)ccc2Cl)C1=O	i	i	i	i	i	nt	nt	nt	nt	nt	nt
Cc1nnc(N2CCOCC2)c2nn(-c3ccccc3)c(C)c12	147[activator]	i	i	i	i	i	i	i	i	i	i	RGS-Gao=149
Oc1ccccc1Nc1nc(NCC2CCCO2)c2ccccc2n1 (stereo unspecified)	i	nt	41.0	i	i	i	i	i	i	i	i	RGS-Gao=95.6
OCCCN1CCN(CCCOc2ccccc2-c2ccccc2)CC1	i	i	i	i	178.9[activator]	i	i	i	i	i	i	RGS-Gao=106.9
Cc1nc(N2CCCCC2)c(C#N)c(C)c1[N+](=O)[O-]	i	i	i	156.2[activator]	i	i	i	i	i	i	i
COc1ccc(C(=O)CCC(=O)Nc2cccnc2)cc1	6.2	i	2.6	0.8	-5.4	i	i	i	i	i	i
COc1ccccc1OCc1nc(C#N)c(N2CCCC2)o1	16	i	13	22	i	i	i	i	i	i	i
Cc1cc(C)nc(NS(=O)(=O)c2ccc(NC(=O)CSc3nc(-c4ccccc4)c(C#N)c(=O)[nH]3)cc2)n1	i	i	i	i	i	nt	nt	nt	nt	nt	nt
CC1=C(C(=O)Nc2ccc(F)c(F)c2)C(c2cccs2)NC(=S)N1 (stereo unspecified)	i	i	i	i	i	nt	nt	nt	nt	nt	nt
SMILES	RGS8-Gao reg	Biofilm kill mix	RGS7-Gao reg	RGS4-Gao reg	RGS16-Gao HTS	Biotin-avidin	RGS8-Gao single	RGS7-Gao confirm	RGS16-Gao single	RGS4-Gao single	RGS19-Gao single	others
Cc1ccc(OC(=O)C23CC4CC(CC(C4)C2)C3)c(C)n1	i	i	152[activator]	i	i	i	i	i	i	i	i	RGS-Gao=119
COC(=O)c1cc(NC(=O)CN2C(=O)CSC2=O)ccc1Cl	i	nt	i	i	i	nt	nt	nt	nt	nt	nt
O=C1CN(C(=O)COc2ccc(Br)cc2)c2ccccc2N1	i	i	i	i	i	nt	nt	nt	nt	nt	nt
O=C(/C=C\Nc1ccc(Br)cc1)c1cccnc1	i	i	i	i	i	nt	nt	nt	nt	nt	nt
C/C(CC(=O)Nc1ccc2c(c1)OCO2)=N\NC(=O)C(c1ccccc1)c1ccccc1	i	i	i	i	15.0	i	i	i	i	i	i	RGS-Gao=87.0
CC[n+]1c(/C=C/Nc2ccccc2)sc2ccccc21	i	nt	i	i	i	nt	nt	nt	nt	nt	nt
COc1ccc(-n2nnc3c(=O)n(CC(=O)Nc4cc(C)on4)cnc32)cc1OC	i	i	i	i	i	nt	nt	nt	nt	nt	nt
COc1ccc(NC(=O)CC2C(=O)N(C)C(=S)N2Cc2ccc3c(c2)OCO3)cc1 (stereo unspecified)	i	i	i	i	i	nt	nt	nt	nt	nt	nt
CC(C)(C)c1ccc(NC(=O)COC(=O)C2=COCCO2)cc1	i	nt	i	i	-183	i	i	60	i	73	i	RGS-Gao=117
O=C(CCC1CCCCC1)Nc1cccnc1	nt	nt	nt	nt	nt	i	i	i	i	i	i
